Molecules are shown by their SMILES. Activity calls are given as the source filed them. The rule behind the calls is not given here.

Experiment [1] concerns Aspergillus fumigatus. Put plainly: Antimicrobial activity against Aspergillus fumigatus up to 100 ug/mL. The experiment is classed as functional, organism-based. In a few lines: (§1)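 Minimum inhibitory concentration was measured in a microtiter plate growth bioassay against a panel of human and agricultural fungal pathogens and Gram-positive and Gram-negative bacteria.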

Experiment [2] has as its system Candida albicans. Put plainly: Antimicrobial activity against Candida albicans up to 100 ug/mL. In kind it is functional, organism-based. In a few lines: as §1
Experiment [3] relates to Staphylococcus aureus. Put plainly: Antimicrobial activity against Staphylococcus aureus. In kind it is functional.
In experiment [4] the test system is Pseudomonas savastanoi. Put plainly: Antimicrobial activity against Pseudomonas savastanoi up to 100 ug/mL. In kind it is functional, organism-based. In a few lines: as §1
The test system of experiment [5] is Heterobasidion annosum. Put plainly: Antimicrobial activity against Heterobasidion annosum up to 100 ug/mL. In kind it is functional, organism-based. The procedure, abridged: as §1
The test system of experiment [6] is Fusarium oxysporum. Put plainly: Antimicrobial activity against Fusarium oxysporum up to 100 ug/mL. The experiment is classed as functional, organism-based. In a few lines: as §1
Experiment [7] concerns Microsporum canis. The experiment can be described thus: Antimicrobial activity against Microsporum canis up to 100 ug/mL. The experiment is classed as functional, organism-based. The procedure, abridged: as §1
Experiment [8] deals with Drechslera. The experiment can be described thus: Antimicrobial activity against Drechslera sorokiniana up to 100 ug/mL. In kind it is functional, organism-based. The procedure, abridged: as §1
Experiment [9] deals with Fusarium culmorum. The experiment can be described thus: Antimicrobial activity against Fusarium culmorum up to 100 ug/mL. The experiment is classed as functional, organism-based. In a few lines: as §1
Experiment [10] deals with Pseudomonas syringae. Put plainly: Antimicrobial activity against Pseudomonas syringae pv. syringae. In kind it is functional.

In the case of `CCCCCCCCCC(O)/C=C/C(C)=C/CC(=O)NC[C@H](O)[C@H](C)C(=O)NCC/C=C/C=C/C=C/C(=O)O` (mixture of isomers) [PSEUDOTRIENIC ACID A], the result in experiment [1], in experiment [2], in experiment [4], in [5], in [6] and in experiment [7] was inactive. Moreover, the outcome in [8] and in [9] was inactive. Moreover, the minimal inhibitory concentration (MIC) in experiment [3] and in [10] was 70 µg/mL in each case.

On to `CCCCCCCC(O)/C=C/C(C)=C/CC(=O)NC[C@H](O)[C@H](C)C(=O)NCC/C=C/C=C/C=C/C(=O)O` (mixture of isomers) [PSEUDOTRIENIC ACID B], for which the outcome in [1], in experiment [2], in experiment [4], in experiment [5], in experiment [6] and in [7] was inactive. Moreover, the result in [8] and in [9] was inactive. The MIC in experiment [3] and in experiment [10] was 70 µg/mL each time.

The MIC is the least concentration at which growth counts as inhibited. Higher therefore signals weaker potency.
